ATG4B inh – blocks human ATG4B protease cleavage of LC3 substrate | Q9Y4P1 | ATG4B cleavage of LC3-PLA2, NBD-HPC fluorescence, 1 h | inhibition, % at 8.33 µM | 340,000 tested, 0.51% active | AID 504462; in the data active = inhibition above about 40%
Target sequence (Q9Y4P1 whole entry, looked up): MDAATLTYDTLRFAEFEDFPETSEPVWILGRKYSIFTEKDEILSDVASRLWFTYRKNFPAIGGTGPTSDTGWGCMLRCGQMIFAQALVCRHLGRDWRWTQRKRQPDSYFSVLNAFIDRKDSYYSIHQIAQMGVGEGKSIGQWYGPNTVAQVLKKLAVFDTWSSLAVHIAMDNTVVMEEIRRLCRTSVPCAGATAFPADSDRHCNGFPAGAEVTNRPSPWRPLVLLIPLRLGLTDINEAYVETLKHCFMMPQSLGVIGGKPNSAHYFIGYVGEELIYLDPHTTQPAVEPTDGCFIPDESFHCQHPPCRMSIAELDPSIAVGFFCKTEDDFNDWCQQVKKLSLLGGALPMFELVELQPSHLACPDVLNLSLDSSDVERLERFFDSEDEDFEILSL
SR-BI HDL uptake – inhibitors of mouse SR-BI mediated HDL lipid uptake | ldlA[mSR-BI] CHO cells, DiI-HDL uptake fluorescence, 3 h | Q61009 | inhibition, % at 12.5 µM | 320,000 tested, 0.96% active | AID 488896;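 active = mean replicate inhibition of at least 70% and a set share of replicates each scoring 70 or more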;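 note: 0% = median of neutral control wells and 100% = median of positive control wells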
CAL PDZ FP-1 – blocks peptide binding to human CAL PDZ domain; AID 504414; inhibition, % at 20 µM; purified CAL PDZ, TMR-peptide fluorescence polarization, 1 h; 330,000 tested, 0.02% active; Q9HD26;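 active = highest replicate inhibition of at least 40%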;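 note: plate controls were DMSO neutral control wells for no effect and unlabeled competitor peptide control wells for full effect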
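Control set: unlabelled peptide and DMSO controls / Material: purified CerCALP PDZ construct / Timing: 1 h incubation at room temperature before polarization reading / Doses: 20 µM, one dose / Detection: fluorescence polarization (mP)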
CAL PDZ FP-2 – inhibitors of human CAL PDZ peptide binding; AID 602252; inhibition, % at 24.9 µM; purified CAL PDZ, TMR-peptide fluorescence polarization, 1 h; 300,000 tested, 0.92% active;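 active = mean inhibition of at least 30% with at least half of replicates also reaching 30%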;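 note: 0% = DMSO neutral control and 100% = excess unlabeled competitor peptide PRC23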
SR-BI uptake up – enhances SR-BI lipid uptake from DiI-HDL. 320,000 tested, 0.096% active. AID 504775. CHO ldlA[mSR-BI] cells, DiI-HDL uptake fluorescence, 3 h; 100 = double the neutral-control signal. activation, % at 12.5 µM;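 active = mean replicate activation of at least 60% and every replicate at or above 60%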;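 note: 0% = median plate neutral-control signal and 100% = twice that signal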
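system = CHO ldlA[mSR-BI] cells, LDL receptor-null, SR-BI overexpressing | medium = Ham's F12 with 0.5% BSA, HEPES 25 mM, pH 7.4 | probe or stimulus = DiI-HDL 10 µg/mL | compound dosing = single-point compound dose | incubation = compound exposure 3 h, 37 °C | technique = DiI fluorescence, bottom read | read-out = cell-associated DiI fluorescence as measure of HDL uptake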
Starred values were filed as active, the others as inactive; x = not tested or not shown; + = active, no number. In the library only some 2.3% were active in any assay of this set; here they are far more common.

SMILES | ATG4B inh | SR-BI HDL uptake | CAL PDZ FP-1 | CAL PDZ FP-2 | SR-BI uptake up
Cc1sc(NC(=O)CN2CCOCC2)c(C#N)c1C | -3.3 | x | x | x | x
CC(=O)c1cnc2nc(SCc3ccc(Cl)cc3)nn2c1C | 4.3 | -3.9 | x | 178.5* | 3.9
CC(C)Oc1ccccc1/C=N/NC(=O)c1ccccc1Cl | -8.2 | 77.0* | -0.9 | -0.8 | -77.0
CCN(CC)c1ccc(/C=N/NC(=O)c2cccc(S(=O)(=O)Nc3ccccc3OC)c2)cc1 | -10.4 | 48.8 | -0.9 | 3.7 | -48.8
C=CCOc1ccccc1C(=O)/C=C1/C(=O)Nc2ccccc21 | -8.0 | 4.8 | x | 70.3* | -4.8
COc1ccccc1NC(=O)c1ccc2nc(-c3ccccc3)c(-c3ccccc3)nc2c1 | -11.1 | 20.3 | -0.6 | -8.1 | -20.3
COCCCNC(=O)c1cc2c(-c3ccc(Cl)cc3)nn(C)c2s1 | -13.2 | 76.5* | -5.9 | -0.5 | -76.6
COc1ccccc1S(=O)(=O)CC(O)COc1ccc(C#N)cc1 (configuration not stated) | -10.4 | x | -2.0 | 3.9 | x
CC(C)CNC(=O)[C@H]1N2C(=O)c3ccccc3C2SC1(C)C (some centres not stated) | -1.6 | 1.5 | -1.0 | -1.0 | -1.5
CCC(C(=O)Nc1ccc(C(=O)O)cc1NC(=O)C(CC)c1ccccc1)c1ccccc1 (configuration not stated) | -1.6 | -6.4 | -0.3 | -4.3 | 6.4
Cc1ccc(C(=O)NC(C)CCc2ccccc2)cc1[N+](=O)[O-] (configuration not stated) | -11.7 | x | -2.2 | -4.4 | x
Cc1ccc(-n2c(O)c(C=Nc3ccc4c(c3)OCO4)c3ccccc3c2=O)cc1C | -3.7 | 39.8 | -2.7 | -1.3 | -39.8
C=CCc1ccc(OCCn2nnc3ccccc32)c(OC)c1 | 4.2 | -0.5 | -2.5 | 94.9* | 0.5
Cc1nc2[nH]c(=O)n(O)c(=O)c2s1 | 0.6 | -10.1 | 0.9 | -2.2 | 10.1
NC(=O)C1CCN(C(=O)c2ccc(-c3ccccc3Cl)o2)CC1 | -10.4 | 0.3 | -1.2 | -2.4 | -0.3
CCOc1ccccc1/C=N/NC(=O)c1cccc(Cl)c1 | -7.9 | 86.1* | -1.8 | -1.4 | -86.1
CCCCC(=O)Nc1nc(C)c(-c2csc(Nc3cc(OC)ccc3OC)n2)s1 | -6.6 | 83.0* | 0.9 | 4.3 | -83.0
COc1cc(/C=N/n2c(-c3cc(C)[nH]n3)n[nH]c2=S)cc(OC)c1OC | -10.4 | -3.7 | -1.9 | 33.7* | 3.7
Cc1cc(C)n(-c2ccc(NC(=O)C3CCCCN3Cc3cccc4c3OCO4)cc2)n1 (configuration not stated) | 21.9 | 89.3* | 9.0 | 7.7 | -89.4
Cc1cccc(C(=O)Nc2ccc(C(=O)/C=C/c3cccnc3)cc2)c1 | -1.0 | 68.8 | -1.0 | 0.3 | -68.8
O=C(CNc1ccccc1F)N/N=C/C1CC=CCC1 (configuration not stated) | -6.7 | -21.0 | -2.2 | 57.6* | 21.0
O=C1NC(=O)/C(=C/c2ccc(N3CCOCC3)o2)N1 | 3.8 | 8.2 | -0.8 | 31.1* | -8.2
CNc1ccccc1C(=O)OCC(=O)c1ccccc1 | 33.1 | 4.7 | 0.4 | -1.4 | -4.7
O=C(COc1ccc2cc(Br)ccc2c1)N1CCOCC1 | -6.6 | 9.5 | -1.3 | 102.5* | -9.5
O=C(NCCc1ccccc1F)C1CC(=O)N(c2cccc(C(F)(F)F)c2)C1 (configuration not stated) | -2.0 | -10.2 | -1.2 | 2.0 | 10.2
SMILES | ATG4B inh | SR-BI HDL uptake | CAL PDZ FP-1 | CAL PDZ FP-2 | SR-BI uptake up
Cc1cccc(NC(=O)CCNC(=O)c2ccc(Br)cc2)c1 | -16.0 | 20.5 | -0.8 | 47.2* | -20.5
N#CCc1nn(-c2ccccc2)c2ncnc(N)c12 | -3.4 | -0.7 | -0.4 | 103.3* | 0.7
CN(c1ccccc1)S(=O)(=O)c1cccc(NC(=O)c2nn(C)c(=O)c3ccccc23)c1 | -12.6 | 31.6 | -1.7 | -6.7 | -31.6
Cc1cccc(NC(=O)CCCN=C2NS(=O)(=O)c3ccccc32)c1C | -22.2 | -8.2 | -0.3 | 7.6 | 8.2
CCN1C(=N)N(c2ccccc2)C(=O)C(CC)(CC)C1=O | -13.8 | -6.5 | -1.0 | 1.3 | 6.5
CCCCn1nc2cc(C(=O)NC3CCc4ccccc43)ccc2c1OCC (configuration not stated) | 4.7 | 76.7* | -1.4 | -3.0 | -76.7
C=CCN(c1ccccc1OC)S(=O)(=O)c1cccc(C(=O)Nc2nnc(C3CC3)s2)c1 | -9.1 | 13.1 | -0.5 | 40.4* | -13.1
Cc1ccc(Nc2nnc(-c3ccccc3N)o2)cc1C | -9.5 | 27.7 | -0.6 | -4.1 | -27.7
CC(=O)c1ccc(S(=O)(=O)N2CCC3(CC2)CC(=O)c2ccccc2O3)cc1 | 3.3 | -7.1 | -1.1 | x | 7.1
Cc1c(C(c2ccc(O)cc2)c2c(C)n(C)n(-c3ccccc3)c2=O)c(=O)n(-c2ccccc2)n1C | 0.4 | -8.3 | -0.6 | 10.7 | 8.3
O=C1CC(=O)N(Cc2ccco2)C(=S)N1 | 46.2* | -0.3 | -1.2 | -2.2 | 0.3
COc1ccc(C(=O)Nc2cccc3cccnc23)cc1OC | -36.4 | 78.7* | -3.5 | -4.7 | -78.9
NC(=O)CC(NC(=O)c1cccc(Br)c1)c1ccc(N2CCN(c3ccccn3)CC2)c([N+](=O)[O-])c1 (configuration not stated) | -11.0 | 9.0 | 0.6 | 3.6 | -9.0
CCCCCCCCCC(=O)N1c2ccccc2NC(=O)C1CC(=O)Nc1ccc(C(=O)O)cc1 (configuration not stated) | -8.2 | -4.0 | -1.5 | -3.6 | 4.0
COc1cccc(CNS(=O)(=O)c2ccc3c(c2)N(C(C)=O)CCO3)c1 | 3.4 | -16.1 | -1.9 | -2.0 | 16.1
COC(=O)C(NC(=O)CCc1c(C)nc2c(c(C)nn2-c2ccccc2)c1C)C(C)C (configuration not stated) | -10.2 | 19.5 | -0.6 | -6.2 | -19.5
Cc1nc(C)c(CC(=O)N/N=C/c2ccc(O)cc2)c(=O)[nH]1 | -12.8 | -28.5 | 0.3 | 55.6* | 28.5
COc1ccc(CC(=O)N/N=C(\C)CC(=O)Nc2ccc(N(C)C)cc2)cc1OC | -15.4 | x | 0.0 | x | x
NC(=O)c1cc2cc([N+](=O)[O-])ccc2oc1=O | 8.3 | x | -2.6 | -3.3 | x
O=C(CN1CCCCC1)Nc1ccc(S(=O)(=O)c2ccc(NC(=O)CN3CCCCC3)cc2)cc1 | 2.8 | -9.0 | -1.0 | -3.0 | 9.0
CCc1noc(C)c1C(=O)N1CCCC(CCC(=O)NCc2ccc(F)c(F)c2)C1 (configuration not stated) | 0.7 | -22.6 | 21.7 | 71.1* | 22.6
CCOc1ccc(NC(=S)NNC(=S)Nc2cccc(C(F)(F)F)c2)cc1 | -4.4 | 93.3* | -1.9 | -2.8 | -93.3
Cc1nc(SCC(=O)NCC2CCCO2)c2c3c(sc2n1)CCCC3 (configuration not stated) | 1.6 | -4.0 | -3.4 | -3.2 | 4.0
CN(CC(=O)Nc1ccc(Cl)cc1)S(=O)(=O)c1ccc2c(c1)n(C)c(=O)c(=O)n2C | 8.9 | -8.7 | -1.4 | + | 8.7
